According to article PMC4355043 (Bioorganic & medicinal chemistry letters, 2014):

Experiments:
Type in all cases: cell-based
[1] = system: amphotropic murine leukemia virus (AMLV) Env pseudotyped HIV-1 virus; settings: result in words
[2] = system: HIV-1 94US_33931 N (subtype B); settings: isolate 94US_33931 N
Outline: (§1)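 Primary human PBMCs infected with fully infectious isolates from HIV-1 subtypes A, B, C and D, plus one HIV-2 isolate, to measure inhibition of viral replication. Toxicity to the same PBMCs was assessed concomitantly with an MTS assay. IC50 is the half-maximal inhibitory concentration and TC50 the half-maximal toxic concentration. Antiviral index is calculated as TC50/IC50.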

[3] = system: HIV-1 99UG_A07412M1 (subtype D); settings: isolate 99UG_A07412M1, subtype D
Outline: as §1

[4] = system: HIV-1 92UG037 (subtype A); assay: replication of fully infectious virus in primary human PBMCs, isolate 92UG037; settings: isolate 92UG037, subtype A
[5] = system: HIV-1 91US004 (subtype B); assay: replication of fully infectious virus in primary human PBMCs, isolate 91US004; settings: isolate 91US004, subtype B
Outline: as §1

[6] = system: HIV-1 98US_MSC5016 (subtype C); settings: isolate 98US_MSC5016, subtype C
[7] = system: primary human peripheral blood mononuclear cells (PBMCs); assay: toxicity to PBMCs using an MTS assay; settings: run concomitantly with each isolate
Outline: as §1

HIV-2CDC310319 = assay: replication of fully infectious virus in primary human PBMCs, HIV-2 isolate; settings: result in words
Outline: as §1

Row | SMILES | inhibition of AMLV-pseudotyped HIV-1 (specificity) [1] | Antiviral index (TC50/IC50) [2] | Antiviral index (TC50/IC50) [3] | Antiviral index (TC50/IC50) [4] | Antiviral index (TC50/IC50) [5] | Antiviral index (TC50/IC50) [6] | C50 (half-maximal toxic concentration) [7] | effect on the replication of an HIV-2 isolate (HIV-2CDC310319)
1 | COc1cnc(Cl)c2[nH]cc(C(=O)C(=O)N3CC4CN(C(=O)c5ccccc5)CC4C3)c12 (stereo not drawn) [SC07] | no inhibition |  |  |  |  |  |  | 
2 | COc1ncc(OC)c2c(C(=O)C(=O)N3CC4CN(C(=O)c5ccccc5)CC4C3)c[nH]c12 (stereo not drawn) [SC08] | no inhibition |  |  |  |  |  |  | 
3 | COc1cnc(-n2cnc(C)n2)c2[nH]cc(C(=O)C(=O)N3CC4CN(C(=O)C5=CCCCC5)CC4C3)c12 (stereo not drawn) [SC26] |  | > 166,666 | >204 | >3.97 | >513 | >25.6 | >100 MM | no effect
